What all share (format): functional
One assay concerns Melanoma cell line. The experiment in a line: Cytotoxicity against human Melanoma cells incubated for 48 hrs by SRB assay. In a few lines: (§1)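 NCI-60 five-concentration screen: lines seeded 5×10^3–4×10^4 cells/well depending on line; compound diluted in fresh medium at scalar concentrations 0–100 or 0–1000 μM; 48 h exposure, in situ fixation, sulforhodamine B protein staining, optical density read; GI50, TGI and LC50 per NCI procedures; panel mean = mean graph midpoint.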
A general note: In SRB staining, fixed cells bind dye roughly in proportion to their protein.

For another assay, the system named is NSCLC. The experiment in a line: Cytotoxicity against human NSCLC cells incubated for 48 hrs by SRB assay. The essentials: as §1
For another assay, the system named is Prostatic carcinoma cell. The experiment in a line: Cytotoxicity against human Prostate carcinoma cells incubated for 48 hrs by SRB assay. The essentials:
as §1

As a reminder, the LC50 is the concentration lethal to half of the exposed cells or organisms. Read a high LC50 as a less lethal substance.

`Cc1cc2c(cc1O)/C(=C\c1cc(C(C)(C)C)cc(C=O)c1O)C(=O)N2`: the median lethal concentration (LC50) with Melanoma cell line is 37.1 µM; in the assay on NSCLC, 51.3 µM; in the assay on Prostatic carcinoma cell, 57.5 µM.
The matching figures for `COc1ccc2c(c1)/C(=C\c1cc(C(C)(C)C)cc(/C=C3/C(=O)N(C)c4ccc(OC)cc43)c1O)C(=O)N2C`: 9.55 µM, 31.6 µM and 67.6 µM.
The matching figures for `CC(C)(C)c1cc(/C=C2/C(=O)Nc3ccc(F)cc32)c(O)c(/C=C2/C(=O)Nc3ccc(F)cc32)c1`: 33.9 µM, 47.9 µM and 4.74 µM.
Take `CC(C)(C)c1cc(/C=C2/C(=O)Nc3cc(Cl)ccc32)c(O)c(/C=C2/C(=O)Nc3cc(Cl)ccc32)c1`: the LC50 was 30.9 µM in the assay on Melanoma cell line, 47.9 µM in the assay on NSCLC and 38 µM in the assay on Prostatic carcinoma cell.
In the case of `COc1cc2c(/C=C3/C(=O)N(C)c4cc5c(cc43)/C(=C\c3c(Cl)[nH]c4cc(C)c(OC)cc34)C(=O)N5C)c(Cl)[nH]c2cc1C`, the LC50 with Melanoma cell line amounted to 22.4 µM; in the assay with NSCLC it was 51.3 µM; in the assay with Prostatic carcinoma cell, 20.4 µM.
The matching figures for `COc1ccc2c(c1)/C(=C\c1ccc3ccc4ccc(/C=C5/C(=O)N(C)c6ccc(OC)cc65)nc4c3n1)C(=O)N2C`: 30.2 µM, 85.1 µM and 56.2 µM.
The matching figures for `O=C1Nc2cccc(F)c2/C1=C\c1cccc(/C=C2/C(=O)Nc3cccc(F)c32)c1`: 9.33 µM, 33.1 µM and 18.6 µM.
As for `COc1cc2c(c(OC)c1OC)C(=Cc1cc(C(C)(C)C)cc(/C=C3\C(=O)Nc4cc(OC)c(OC)c(OC)c43)c1O)C(=O)N2`, the median lethal concentration (LC50) in the assay with Melanoma cell line amounted to 8.13 µM; in the assay on NSCLC it was 14.8 µM; with Prostatic carcinoma cell it was 12.6 µM.
With `O=C1Nc2cc(Cl)ccc2/C1=C\c1cccc(/C=C2/C(=O)Nc3cc(Cl)ccc32)c1`, the median lethal concentration (LC50) with Melanoma cell line is 19.5 µM; in the assay with NSCLC, 45.7 µM; in the assay on Prostatic carcinoma cell, 28.2 µM.
The matching figures for `COc1ccc2[nH]c(Cl)c(/C=C3/C(=O)N(C)c4cc5c(cc43)/C(=C\c3c(Cl)[nH]c4ccc(OC)cc34)C(=O)N5C)c2c1`: 12.9 µM, 24.6 µM and 7.94 µM.
`O=C1Nc2ccc(Cl)cc2/C1=C\c1ccc2ccc3ccc(/C=C4/C(=O)Nc5ccc(Cl)cc54)nc3c2n1`: the median lethal concentration (LC50) with Melanoma cell line worked out at 51.3 µM; in the assay with NSCLC it was 52.5 µM.
Regarding `CC(C)(C)c1cc(/C=C2/C(=O)Nc3cccc(F)c32)c(O)c(/C=C2/C(=O)Nc3cccc(F)c32)c1`, the values for the LC50 in the assay on Melanoma cell line, with NSCLC and with Prostatic carcinoma cell were 13.2 µM, 15.8 µM and 36.3 µM, respectively.
Consider `COc1cc2c(cc1C)NC(=O)/C2=C/c1ccc2ccc3ccc(/C=C4/C(=O)Nc5cc(C)c(OC)cc54)nc3c2n1`, for which the values for the LC50 in the assay on Melanoma cell line and with NSCLC were 55 µM and 52.5 µM, respectively.

For the origin of these results see ChEMBL document CHEMBL5500359, “Identification of a new bisindolinone arresting IGROV1 cells proliferation” (Eur J Med Chem, 2024).
